According to ChEMBL document CHEMBL3585321, “Synthesis and antimicrobial activity of chloramphenicol-polyamine conjugates” (Bioorg Med Chem, 2015):
pIC50, pKi: −log10 of the molar value. Active and inactive are the calls of the source. The rule behind the calls is not given here.

Key:
Staphylococcus aureus [1] = assay: Antibacterial activity against methicillin-resistant Staphylococcus aureus GRE2691 assessed as inhibition of bacterial growth; type: functional, organism-based
Escherichia coli [2] = assay: Reduction in spermidine content in Escherichia coli K-12 at 35.5 uM after 3 hrs by UV and mass spectrometry; type: functional; conditions: K-12, 3 h
[3] = Inhibition of Escherichia coli K-12 70S ribosome poly(U)-programmed ribosome (complex C) bearing tRNAPhe at E-site and Ac[3H]Phe-tRNA at P-site assessed as reduction in peptide bond formation using puromycin(S) substrate
Escherichia coli [4] = assay: Activity of Escherichia coli chloramphenicol acetyltransferase assessed as coenzyme A formation using acetyl coenzyme A at 0.154 mM
Escherichia coli [5] = assay: Antibacterial activity against Escherichia coli Rosetta(DE3) containing rare tRNA genes and chloramphenicol resistant gene in pLysS plasmid assessed as inhibition of bacterial growth; type: functional, organism-based
Method in brief: (§1)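 IC50 from bacterial cultures grown in LB medium without drug or with drug across a range of concentrations, reported in μM. Three independent experiments, each with two replicates, given as mean±SD.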

Escherichia coli [6] = assay: Reduction in spermidine content in Escherichia coli K-12 at 35.5 uM by UV and mass spectrometry (reference value: 1.63 +/- 0.5 umol/g w.w); type: functional
Escherichia coli [7] = assay: Antibacterial activity against wild type Escherichia coli K-12 assessed as inhibition of bacterial growth; type: functional, organism-based
Escherichia coli [8] = assay: Antibacterial activity against Escherichia coli lacking chromosomal rrn alleles and containing pKK35 plasmids possessing 23S rRNA A2503C mutant assessed as inhibition of bacterial growth; type: functional, organism-based
Escherichia coli [9] = assay: Antibacterial activity against Escherichia coli lacking chromosomal rrn alleles and containing pKK35 plasmids possessing 23S rRNA A2058G mutant assessed as inhibition of bacterial growth; type: functional, organism-based
Escherichia coli [10] = assay: Antibacterial activity against wild type Escherichia coli K-12 assessed as inhibition of bacterial growth at antibacterial IC50 level in presence of 10 times IC50 levels of putrescine; type: functional, organism-based
Method in brief: (§2)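 Cells started at A560 0.020 in M9 medium with drug at its own growth IC50, alone or with putrescine, spermidine or spermine at 10×IC50. Cultures run until the drug-free control reached A560 0.800. Growth given as percent of control optical density. At least three experiments, two replicates each, mean±SD, p<0.05.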

Staphylococcus aureus [11] = assay: Antibacterial activity against methicillin-resistant Staphylococcus aureus GRE2272 assessed as inhibition of bacterial growth; type: functional, organism-based
Escherichia coli [12] = assay: Reduction in protein content in Escherichia coli K-12 at 35.5 uM (reference value: 57 +/- 6.35 mg/g w.w); type: functional
Escherichia coli [13] = assay: Reduction in putrescine content in Escherichia coli K-12 at 35.5 uM by UV and mass spectrometry (reference value: 7.6 +/- 1.2 umol/g w.w); type: functional
Staphylococcus aureus [14] = assay: Antibacterial activity against wild type Staphylococcus aureus assessed as inhibition of bacterial growth at antibacterial IC50 level in presence of 10 times IC50 levels of spermidine; type: functional, organism-based; method in brief: as §2
Escherichia coli K-12 [15] = assay: Drug metabolism in Escherichia coli K-12 assessed as N8,N8-dibenzylspermidine formation at 35.5 uM by RP-HPLC method; type: ADME, organism-based; conditions: escherichia coli k-12, in vivo
Method in brief: (§3)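 Washed cells homogenized in 0.6 M HClO4 and centrifuged. Supernatant checked by RP-HPLC for released N8,N8-dibenzylspermidine.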

Staphylococcus aureus [16] = assay: Antibacterial activity against wild type Staphylococcus aureus assessed as inhibition of bacterial growth at antibacterial IC50 level in presence of 10 times IC50 levels of putrescine; type: functional, organism-based; method in brief: as §2
Escherichia coli [17] = assay: Antibacterial activity against Escherichia coli BL21(DE3) expressing delta-tolC gene assessed as inhibition of bacterial growth; type: functional, organism-based; method in brief: as §1
Escherichia coli [18] = assay: Reduction in putrescine content in Escherichia coli K-12 at 35.5 uM after 3 hrs by UV and mass spectrometry; type: functional; conditions: K-12, 3 h
Escherichia coli [19] = assay: Antibacterial activity against wild type Escherichia coli K-12 assessed as inhibition of bacterial growth at antibacterial IC50 level in presence of 10 times IC50 levels of spermidine; type: functional, organism-based; method in brief: as §2
Escherichia coli [20] = assay: Ratio of Vmax to Km for Escherichia coli chloramphenicol acetyltransferase assessed as coenzyme A formation using acetyl coenzyme A at 0.154 mM
Staphylococcus aureus [21] = assay: Antibacterial activity against wild type Staphylococcus aureus assessed as inhibition of bacterial growth; type: functional, organism-based
Escherichia coli [22] = assay: Antibacterial activity against wild type Escherichia coli K-12 assessed as inhibition of bacterial growth at antibacterial IC50 level in presence of 10 times IC50 levels of spermine; type: functional, organism-based; method in brief: as §2
Staphylococcus aureus [23] = assay: Antibacterial activity against methicillin-resistant Staphylococcus aureus GRE2372 assessed as inhibition of bacterial growth; type: functional, organism-based
Escherichia coli K-12 [24] = assay: Drug level in Escherichia coli K-12 at 35.5 uM by RP-HPLC method; type: ADME, organism-based; conditions: in vivo
Staphylococcus aureus [25] = assay: Antibacterial activity against wild type Staphylococcus aureus assessed as inhibition of bacterial growth at antibacterial IC50 level in presence of 10 times IC50 levels of spermine; type: functional, organism-based; method in brief: as §2
Escherichia coli [26] = assay: Potency index, ratio of IC50 against wild type Escherichia coli K-12 to IC50 against Escherichia coli BL21(DE3) expressing delta-tolC gene; type: functional
Escherichia coli K-12 [27] = assay: Drug metabolism in Escherichia coli K-12 assessed as N8,N8-dibenzylspermidine formation at 9.4 uM by RP-HPLC method; type: ADME, organism-based; conditions: escherichia coli k-12, in vivo; method in brief: as §3
Escherichia coli [28] = assay: Reduction in putrescine content in Escherichia coli K-12 at 9.4 uM after 3 hrs by UV and mass spectrometry; type: functional; conditions: K-12, 3 h
Escherichia coli [29] = assay: Reduction in protein content in Escherichia coli K-12 at 9.4 uM (reference value: 57 +/- 6.35 mg/g w.w); type: functional
Escherichia coli [30] = assay: Reduction in putrescine content in Escherichia coli K-12 at 9.4 uM by UV and mass spectrometry (reference value: 7.6 +/- 1.2 umol/g w.w); type: functional
Escherichia coli [31] = assay: Reduction in spermidine content in Escherichia coli K-12 at 9.4 uM by UV and mass spectrometry (reference value: 1.63 +/- 0.5 umol/g w.w); type: functional
Escherichia coli K-12 [32] = assay: Drug level in Escherichia coli K-12 at 9.4 uM by RP-HPLC method; type: ADME, organism-based; conditions: in vivo
Escherichia coli [33] = assay: Reduction in spermidine content in Escherichia coli K-12 at 9.4 uM after 3 hrs by UV and mass spectrometry; type: functional; conditions: K-12, 3 h

| Compound | pIC50 (Staphylococcus aureus [1]) | Km (Escherichia coli [4]) | Vmax (Escherichia coli [4]) | pIC50 (Escherichia coli [5]) | pIC50 (Escherichia coli [7]) | pIC50 (Escherichia coli [8]) | pIC50 (Escherichia coli [9]) | growth inhibition (GI) (Escherichia coli [10]) | pIC50 (Staphylococcus aureus [11]) | growth inhibition (GI) (Staphylococcus aureus [14]) | growth inhibition (GI) (Staphylococcus aureus [16]) | pIC50 (Escherichia coli [17]) | growth inhibition (GI) (Escherichia coli [19]) | Vmax/Km (Escherichia coli [20]) | pIC50 (Staphylococcus aureus [21]) | growth inhibition (GI) (Escherichia coli [22]) | pIC50 (Staphylococcus aureus [23]) | growth inhibition (GI) (Staphylococcus aureus [25]) | other results |
| --- | --- | --- | --- | --- | --- | --- | --- | --- | --- | --- | --- | --- | --- | --- | --- | --- | --- | --- | --- |
| O=C(CCC(=O)N[C@H](CO)[C@H](O)c1ccc([N+](=O)[O-])cc1)NCCCNCCCCN(Cc1ccccc1)Cc1ccccc1 | < 3.70 | 53.5 µM | 4.56 µM/min | 4.37 | 4.45 | 4.43 | 4.49 | inactive | < 4.00 | inactive | inactive | 4.48 | inactive | 0.085 min⁻¹ | 4.86 | inactive | < 4.00 | inactive | inhibition at 35.5 µM (Escherichia coli [2]): 95%; pKi [3]: 6.22; Activity (Escherichia coli [6]): 0.35 µmol/g; Activity (Escherichia coli [12]): 21.8 mg/g; Activity (Escherichia coli [13]): 0.46 µmol/g; Drug metabolism (Escherichia coli K-12 [15]): metabolite_notdetected; inhibition at 35.5 µM (Escherichia coli [18]): 90%; Drug uptake (Escherichia coli K-12 [24]): 3.96 µM |
| O=C(N[C@H](CO)[C@H](O)c1ccc([N+](=O)[O-])cc1)C(Cl)Cl [CHLORAMPHENICOL] | 4.84 | 59.3 µM | 8.23 µM/min | 3.96 | 5.21 | 4.61 | 4.81 | Active | 5.10 | Active | Active | 5.70 | Active | 0.139 min⁻¹ | 5.51 | Active | 5.22 | Active | pKi [3]: 6.06; Ratio IC50 (Escherichia coli [26]): 3 |
| NCCCN(CCCCN(Cc1ccccc1)Cc1ccccc1)C(=O)CCC(=O)N[C@H](CO)[C@H](O)c1ccc([N+](=O)[O-])cc1 [listing 1 of 2 here] | – | 37.7 µM | 1.54 µM/min | – | – | – | – | inactive | – | inactive | inactive | – | inactive | 0.041 min⁻¹ | – | inactive | – | inactive | – |
| NCCCN(CCCCN(Cc1ccccc1)Cc1ccccc1)C(=O)CCC(=O)N[C@H](CO)[C@H](O)c1ccc([N+](=O)[O-])cc1 [listing 2 of 2 here] | 5.00 | – | – | 4.72 | 5.03 | 5.03 | 5.03 | – | 5.15 | – | – | 5.05 | – | – | 5.33 | – | 5.05 | – | Drug metabolism (Escherichia coli K-12 [27]): metabolite_notdetected; inhibition at 9.4 µM (Escherichia coli [28]): 75%; Activity (Escherichia coli [29]): 13.1 mg/g; Activity (Escherichia coli [30]): 1.14 µmol/g; Activity (Escherichia coli [31]): 0.47 µmol/g; Drug uptake (Escherichia coli K-12 [32]): 1.06 µM; inhibition at 9.4 µM (Escherichia coli [33]): 80% |
| NCCCNCCCCNCCCNC(=O)CCC(=O)N[C@H](CO)[C@H](O)c1ccc([N+](=O)[O-])cc1 [listing 1 of 2 here] | < 3.70 | – | – | < 3.70 | < 4.00 | < 4.00 | < 4.00 | – | < 3.70 | – | – | < 4.00 | – | – | 4.34 | – | < 3.70 | – | – |
| NCCCNCCCCNCCCNC(=O)CCC(=O)N[C@H](CO)[C@H](O)c1ccc([N+](=O)[O-])cc1 [listing 2 of 2 here] | – | – | – | – | – | – | – | inactive | – | inactive | inactive | – | inactive | – | – | inactive | – | inactive | – |
| NCCCCN(CCCN)C(=O)CCC(=O)N[C@H](CO)[C@H](O)c1ccc([N+](=O)[O-])cc1 | – | – | – | – | – | – | – | inactive | – | inactive | inactive | – | inactive | – | – | inactive | – | inactive | – |
